Tests used:
[1] = molecular target: Adrenergic receptor alpha-1 (Homo sapiens) (UniProt P35348+P25100+P35368); assay: Dissociation constant for Alpha-1-adrenergic receptor was determined before and after addition of phentolamine; conditions: Oryctolagus cuniculus
Summary of the method: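 Rabbit ear artery with cocaine 2×10^-6 g/mL. After cumulative NE and test-drug curves and washout, phentolamine 10^-7 M is superfused for 30 min of equilibration. NE and test-drug curves are then repeated. K_B for phentolamine = [phentolamine]/((EC50 with phentolamine / EC50 without) − 1).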

[2] = Alpha-1 adrenergic receptor activation causing vasoconstriction in the isolated rabbit ear artery; assay type: functional, tissue-based; conditions: Oryctolagus cuniculus
Summary of the method: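 Isolated rabbit ear artery segments with cocaine 2×10^-6 g/mL present throughout to block neuronal uptake. A cumulative norepinephrine curve (10^-8 to 3×10^-6 M) is run first to set the maximum response. After washout, a cumulative test-drug curve is run, stepping concentration once the response is stable. EC50 = concentration giving 50% of the NE maximum.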

SMILES: COc1ccc(OC)c2c1CCC(N)C2 (stereo not drawn)
- Kb [1]: 6 nM
- EC50 [2]: 120 nM

SMILES: COc1cccc2c1CC(N)CC2 (stereo not drawn)
- Kb [1]: 12 nM
- EC50 [2]: 1700 nM

SMILES: CNC1CCc2c(OC)ccc(OC)c2C1 (stereo not drawn)
- Kb [1]: 11 nM
- EC50 [2]: 86 nM

SMILES: COc1ccc(SC)c2c1CC(N)CC2 (stereo not drawn)
- Kb [1]: 5 nM
- EC50 [2]: 12 nM

SMILES: CCNC1CCc2c(OC)ccc(OC)c2C1 (stereo not drawn)
- Kb [1]: 8 nM
- EC50 [2]: 81 nM

SMILES: CCNC1CCc2c(OC)ccc(SC)c2C1 (stereo not drawn)
- Kb [1]: 16 nM
- EC50 [2]: 140 nM

SMILES: CCNC1CCc2c(I)ccc(OC)c2C1 (stereo not drawn)
- Kb [1]: 11 nM
- EC50 [2]: 21 nM

SMILES: CCNC1CCc2c(SC)ccc(OC)c2C1 (stereo not drawn)
- EC50 [2]: 26 nM

SMILES: NC1CCc2ccccc2C1 (stereo not drawn)
- EC50 [2]: > 30000 nM

SMILES: COc1ccc(OC)c2c1CCC(N(C)C)C2 (stereo not drawn)
- Kb [1]: 15 nM
- EC50 [2]: 81 nM

SMILES: Cc1ccc(C)c2c1CCC(N)C2 (stereo not drawn)
- EC50 [2]: 10000 nM

SMILES: COc1ccc(OC)c(C(O)C(C)N)c1 (stereo not drawn) [METHOXAMINE]
- Kb [1]: 11 nM
- EC50 [2]: 720 nM

SMILES: CCNC1CCc2c(OC)ccc(I)c2C1 (stereo not drawn)
- Kb [1]: 12 nM
- EC50 [2]: 64 nM

SMILES: CCNC1CCc2c(N)ccc(OC)c2C1 (stereo not drawn)
- EC50 [2]: 5300 nM

SMILES: CCCNC1CCc2c(OC)ccc(OC)c2C1 (stereo not drawn)
- Kb [1]: 18 nM
- EC50 [2]: 1100 nM

SMILES: NC[C@H](O)c1ccc(O)c(O)c1 [NOREPINEPHRINE]
- EC50 [2]: 150 nM

SMILES: COc1ccc(SC)c2c1CC(N(C)C)CC2 (stereo not drawn)
- Kb [1]: 9 nM
- EC50 [2]: 14 nM

SMILES: COc1ccc(Cl)c2c1CCC(N)C2 (stereo not drawn)
- Kb [1]: 13 nM
- EC50 [2]: 230 nM

SMILES: CCNC1CCc2c(OC)ccc(Cl)c2C1 (stereo not drawn)
- Kb [1]: 14 nM
- EC50 [2]: 64 nM

SMILES: CCNC1CCc2ccc(OC)c(OC)c2C1 (stereo not drawn)
- EC50 [2]: > 10000 nM

SMILES: COc1cc2c(cc1OC)CC(N)CC2 (stereo not drawn)
- EC50 [2]: > 10000 nM

SMILES: COc1cccc2c1CCC(N)C2 (stereo not drawn)
- Kb [1]: 7 nM
- EC50 [2]: 2200 nM

SMILES: CCNC1CCc2c(Sc3ccccc3)ccc(OC)c2C1 (stereo not drawn)
- EC50 [2]: 700 nM
